Activity calls are given as the source filed them. The calls are words filed in the database; no cut-off is given here.
How the values were obtained:
[1] = biological target: T1, Cathepsin G (Homo sapiens) (UniProt P08311); assay: Inhibitory activity against Cathepsin G (CatG) at 27 uM concentration
T1 sequence (whole entry): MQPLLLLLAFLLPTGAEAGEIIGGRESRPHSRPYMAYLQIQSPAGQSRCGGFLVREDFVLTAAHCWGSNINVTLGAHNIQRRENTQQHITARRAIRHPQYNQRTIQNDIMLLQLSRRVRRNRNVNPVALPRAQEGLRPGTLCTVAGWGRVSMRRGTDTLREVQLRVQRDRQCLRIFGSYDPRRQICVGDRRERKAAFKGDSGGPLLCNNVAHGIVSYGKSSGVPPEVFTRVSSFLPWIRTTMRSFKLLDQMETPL

[2] = biological target: Chymotrypsinogen A (Bos taurus) (UniProt P00766); assay: Inhibitory activity against Chymotrypsinogen at 27 uM concentration
Neutrophil elastase [3] = biological target: T2, Neutrophil elastase (Homo sapiens, UniProt P08246); assay: Compound was tested for the enzyme inhibitory activity against Human Leukocyte Elastase (HLE) at 27 uM concentration
T2 sequence (P08246 whole entry): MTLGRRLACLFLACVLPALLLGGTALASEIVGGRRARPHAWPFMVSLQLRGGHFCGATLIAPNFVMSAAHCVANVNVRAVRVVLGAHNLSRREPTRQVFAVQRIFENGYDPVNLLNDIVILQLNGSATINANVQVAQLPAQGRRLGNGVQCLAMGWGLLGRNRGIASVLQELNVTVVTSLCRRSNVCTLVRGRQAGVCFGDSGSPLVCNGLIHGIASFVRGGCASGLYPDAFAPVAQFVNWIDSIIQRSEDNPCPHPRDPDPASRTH

[4] = biological target: T3, Chymotrypsin-like elastase family member 2A (Sus scrofa) (UniProt P08419); assay: Inhibitory activity against Porcine Pancreatic Elastase (PPE) at 27 uM concentration; NI = no inhibition
T3 sequence (whole entry): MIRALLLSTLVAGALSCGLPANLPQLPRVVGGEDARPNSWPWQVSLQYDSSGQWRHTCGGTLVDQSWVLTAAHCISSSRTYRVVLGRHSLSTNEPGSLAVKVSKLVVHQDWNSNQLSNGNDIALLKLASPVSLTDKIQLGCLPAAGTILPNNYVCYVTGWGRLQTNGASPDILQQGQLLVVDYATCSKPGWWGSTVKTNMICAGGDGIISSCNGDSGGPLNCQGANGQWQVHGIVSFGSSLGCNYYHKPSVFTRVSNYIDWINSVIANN

[5] = biological target: T4, Neutrophil elastase (Homo sapiens) (UniProt P08246); conditions: 27 uM
T4 sequence (whole entry): T2 sequence (P08246 whole entry)

[6] = biological target: Chymotrypsinogen A (Bos taurus) (UniProt P00766); assay: Inhibitory activity against Chymotrypsinogen at 55 uM concentration
[7] = biological target: T1, Cathepsin G (Homo sapiens); assay: Inhibitory activity against Cathepsin G (CatG) at 55 uM concentration
[8] = biological target: T3, Chymotrypsin-like elastase family member 2A (Sus scrofa); assay: Inhibitory activity against Porcine Pancreatic Elastase (PPE) at 55 uM concentration; NI = no inhibition
Neutrophil elastase [9] = biological target: T2, Neutrophil elastase; assay: Compound was tested for the enzyme inhibitory activity against Human Leukocyte Elastase (HLE) at 55 uM concentration
[10] = biological target: T4, Neutrophil elastase (Homo sapiens); assay: Inhibitory activity against Human Leukocyte Elastase (HLE) at 55 uM concentration
[11] = biological target: T1, Cathepsin G (Homo sapiens); assay: Inhibitory activity against Cathepsin G (CatG) at 28 uM concentration
[12] = biological target: Chymotrypsinogen A (Bos taurus) (UniProt P00766); assay: Inhibitory activity against Chymotrypsinogen at 28 uM concentration; NI = no inhibition
[13] = biological target: T4, Neutrophil elastase (Homo sapiens); assay: Inhibitory activity against Human Leukocyte Elastase (HLE) at 28 uM concentration
Neutrophil elastase [14] = biological target: T2, Neutrophil elastase; assay: Compound was tested for the enzyme inhibitory activity against Human Leukocyte Elastase (HLE) at 28 uM concentration
[15] = biological target: T3, Chymotrypsin-like elastase family member 2A (Sus scrofa); assay: Inhibitory activity against Porcine Pancreatic Elastase (PPE) at 28 uM concentration; NI = no inhibition
[16] = biological target: Chymotrypsinogen A (Bos taurus) (UniProt P00766); assay: Inhibitory activity against Chymotrypsinogen at 53 uM concentration
Outline: (§1)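 Percent inhibition of enzyme activity at a single inhibitor concentration. Assays run at 25 °C in 0.1 M HEPES, 0.5 M NaCl, pH 7.5, with 9-11% DMSO. The method otherwise follows an earlier report.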

[17] = biological target: T1, Cathepsin G (Homo sapiens); assay: Inhibitory activity against Cathepsin G (CatG) at 53 uM concentration; outline: as §1
[18] = biological target: T4, Neutrophil elastase (Homo sapiens); assay: Inhibitory activity against Human Leukocyte Elastase (HLE) at 53 uM concentration; outline: as §1
[19] = biological target: T3, Chymotrypsin-like elastase family member 2A (Sus scrofa); assay: Inhibitory activity against Porcine Pancreatic Elastase (PPE) at 53 uM concentration; NI = no inhibition; outline: as §1
Neutrophil elastase [20] = biological target: T2, Neutrophil elastase; assay: Compound was tested for the enzyme inhibitory activity against Human Leukocyte Elastase (HLE) at 53 uM concentration; outline: as §1
[21] = biological target: T1, Cathepsin G (Homo sapiens); assay: Inhibitory activity against Cathepsin G (CatG) at 65 uM concentration
[22] = biological target: T3, Chymotrypsin-like elastase family member 2A (Sus scrofa); assay: Inhibitory activity against Porcine Pancreatic Elastase (PPE) at 65 uM concentration; NI = no inhibition
Neutrophil elastase [23] = biological target: T2, Neutrophil elastase; assay: Compound was tested for the enzyme inhibitory activity against Human Leukocyte Elastase (HLE) at 65 uM concentration
[24] = biological target: T4, Neutrophil elastase (Homo sapiens); assay: Inhibitory activity against Human Leukocyte Elastase (HLE) at 65 uM concentration
[25] = biological target: T1, Cathepsin G (Homo sapiens); assay: Inhibitory activity against Cathepsin G (CatG) at 30 uM concentration
[26] = biological target: T4, Neutrophil elastase (Homo sapiens); assay: Inhibitory activity against Human Leukocyte Elastase (HLE) at 30 uM concentration
Neutrophil elastase [27] = biological target: T2, Neutrophil elastase; assay: Compound was tested for the enzyme inhibitory activity against Human Leukocyte Elastase (HLE) at 30 uM concentration
[28] = biological target: T3, Chymotrypsin-like elastase family member 2A (Sus scrofa); assay: Inhibitory activity against Porcine Pancreatic Elastase (PPE) at 30 uM concentration; NI = no inhibition
[29] = biological target: T4, Neutrophil elastase (Homo sapiens); assay: Inhibitory activity against Human Leukocyte Elastase (HLE) at 52 uM concentration
Neutrophil elastase [30] = biological target: T2, Neutrophil elastase; assay: Compound was tested for the enzyme inhibitory activity against Human Leukocyte Elastase (HLE) at 52 uM concentration
[31] = biological target: T3, Chymotrypsin-like elastase family member 2A (Sus scrofa); assay: Inhibitory activity against Porcine Pancreatic Elastase (PPE) at 52 uM concentration; NI = no inhibition
[32] = biological target: Chymotrypsinogen A (Bos taurus) (UniProt P00766); assay: Inhibitory activity against Chymotrypsinogen at 52 uM concentration; NI = no inhibition

COc1cc(OC)c2c(c1)C(=O)c1ccc(C)c(O)c1C2=O
inhibition [1]: 4% | inhibition [2]: 7% | IC50 (Neutrophil elastase [3]): 13 µM | inhibition [4]: inactive | inhibition [5]: 80%

Cc1ccc2c(c1O)C(=O)c1c(O)cc(O)cc1C2=O
inhibition [6]: 5% | inhibition [7]: 13% | inhibition [8]: inactive | IC50 (Neutrophil elastase [9]): 21 µM | inhibition [10]: 100%

Cc1cc(O)c2c(c1)C(=O)c1cccc(O)c1C2=O [CHRYSOPHANOL]
inhibition [11]: 39% | inhibition [12]: inactive | inhibition [13]: 79% | IC50 (Neutrophil elastase [14]): 18 µM | inhibition [15]: inactive

Cc1cc(O)c2c(c1)C(=O)c1cc(O)cc(O)c1C2=O [EMODIN]
inhibition [16]: 2% | inhibition [17]: 42% | inhibition [18]: 55% | inhibition [19]: inactive | IC50 (Neutrophil elastase [20]): 52 µM

COc1cc(O)c2c(c1)C(=O)c1cc(C)cc(O)c1C2=O [PHYSCION]
inhibition [21]: 39% | inhibition [22]: inactive | IC50 (Neutrophil elastase [23]): 6.2 µM | inhibition [24]: 100%

COc1cc(OC)c2c(c1)C(=O)c1cc(C(Br)Br)cc(OC)c1C2=O
inhibition [25]: 24% | inhibition [26]: 61% | IC50 (Neutrophil elastase [27]): 17 µM | inhibition [28]: inactive

CC(=O)Oc1cc(OC(C)=O)c2c(c1)C(=O)c1ccc(C)c(OC(C)=O)c1C2=O
inhibition [29]: 96% | IC50 (Neutrophil elastase [30]): 12 µM | inhibition [31]: inactive | inhibition [32]: inactive
